{
  "source": "paper PMC3381860",
  "about": "(Chemmedchem, 2011)",
  "key": {"[1]": {"test_system": "P. falciparum HB3 (chloroquine-sensitive)", "assay": "P. falciparum HB3 antiplasmodial activity", "assay_type": "cell-based, Plasmodium falciparum", "details": "read-out: Antiplasmodial activity IC50 HB3"}, "J774": {"test_system": "J774", "assay": "Cytotoxicity against uninfected J774 cells", "assay_type": "cell-based", "details": "read-out: Cytotoxicity IC50 J774"}, "HepG2": {"test_system": "HepG2", "assay": "Cytotoxicity against uninfected HepG2 cells", "assay_type": "cell-based", "details": "read-out: Cytotoxicity IC50 HepG2"}, "heme crystallization": {"test_system": "heme crystallization", "assay": "Parasite-free colorimetric heme crystallization inhibition", "assay_type": "biochemical", "details": "molar equivalents of compound to heme"}, "[2]": {"assay": "Spectrophotometric titration of Fe", "assay_type": "binding", "summary_of_the_method": "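Heme (Fe(III)PPIX) titrated with test compound from 1:1 to 16:1 mol equiv compound:heme at 23 °C in 40 % DMSO, 20 mM HEPES, pH 7.4. Soret-band and Q-band absorbance recorded after each addition. Spectra corrected for dilution by subtracting a reference cell.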"}, "[3]": {"test_system": "P. falciparum Dd2 (chloroquine-resistant)", "assay": "P. falciparum Dd2 antiplasmodial activity", "assay_type": "cell-based, Plasmodium falciparum", "details": "read-out: Antiplasmodial activity IC50 Dd2"}, "P. falciparum (3D7) [4]": {"test_system": "P. falciparum (3D7)", "assay": "P. falciparum 3D7 proliferation", "assay_type": "cell-based, Plasmodium falciparum"}, "Vero": {"test_system": "Vero", "assay": "Cytotoxicity against uninfected Vero cells", "assay_type": "cell-based", "details": "for IC50: read-out: Cytotoxicity IC50 Vero, uninfected Vero cells"}, "[5]": {"test_system": "P. falciparum HB3 (chloroquine-sensitive)", "details": "read-out: Antiplasmodial activity IC50 HB3, ref Hawley et al. [30]; cited from earlier work"}, "P. falciparum (3D7) [6]": {"test_system": "P. falciparum (3D7)", "details": "read-out: Antiplasmodial activity IC50 3D7, ref Hawley et al. [30]; cited from earlier work"}, "[7]": {"details": "read-out: Antiplasmodial activity IC50 3D7, 3D7, chloroquine-sensitive"}, "[8]": {"details": "read-out: P. falciparum (3D7) IC50, 3D7 strain"}},
  "note": "Values joined by “and” are separate entries in the source; they are usually repeats but may differ in a detail not shown here. Equal values may be shown once. Read-outs that look alike come from different tables or passages of the source.",
  "data": [
    {"compound": "18-acetylbromophycolide A [Compound 7]", "values": [
      {"measurement": "IC50", "setting": "[1]", "value": "431 ± 25", "unit": "nM"},
      {"measurement": "IC50", "setting": "J774", "value": 24700, "unit": "nM"},
      {"measurement": "IC50", "setting": "HepG2", "value": 38500, "unit": "nM"},
      {"measurement": "Heme crystallization IC50", "setting": "heme crystallization", "value": "2.0 mol equiv and 2.0 ± 0.15 mol equiv"},
      {"measurement": "decrease in Soret band (λ 402 nm) absorbance of Fe^IIIPPIX upon titration", "setting": "[2]; 40 % DMSO, 20 mM HEPES, pH 7.4", "value": 25, "unit": "%"},
      {"measurement": "IC50", "setting": "[3]", "value": "304 ± 8.4", "unit": "nM"},
      {"measurement": "IC50", "setting": "P. falciparum (3D7) [4]; [7]", "value": "241 ± 52", "unit": "nM"},
      {"measurement": "IC50", "setting": "P. falciparum (3D7) [4]; [8]", "value": 240, "unit": "nM"},
      {"measurement": "IC50", "setting": "Vero", "value": 74000, "unit": "nM"},
      {"measurement": "fold increase in activity for P. falciparum parasites over mammalian (Vero) cells", "setting": "Vero; selectivity P. falciparum vs Vero", "value": 300, "unit": "fold"}
    ]},
    {"compound": "debromophycolide A [Compound 6]", "values": [
      {"measurement": "P. falciparum (3D7) IC50", "setting": "P. falciparum (3D7) [4]; 3D7 strain", "value": "completely inactive"},
      {"measurement": "IC50", "setting": "P. falciparum (3D7) [4]; [8]", "value": "> 100000", "unit": "nM"}
    ]},
    {"compound": "CC1=C2Cc3cc(ccc3O)C(=O)O[C@H](C(C)(C)Br)CC[C@](C)(O)[C@H](Br)CC[C@]2(C)[C@@H](Br)CC1", "note": "[Compound 1, bromophycolide A]", "values": [
      {"measurement": "IC50", "setting": "[1]", "value": "493 ± 44", "unit": "nM"},
      {"measurement": "IC50", "setting": "J774", "value": 19000, "unit": "nM"},
      {"measurement": "IC50", "setting": "HepG2", "value": 21300, "unit": "nM"},
      {"measurement": "Heme crystallization IC50", "setting": "heme crystallization", "value": "2.5 mol equiv and 2.5 ± 0.13 mol equiv"},
      {"measurement": "association constant log K of Fe^IIIPPIX–compound complex", "setting": "[2]; 1:1 complexation model, 40 % DMSO, 20 mM HEPES, pH 7.4", "value": "4.52 ± 0.18"},
      {"measurement": "decrease in Soret band (λ 402 nm) absorbance of Fe^IIIPPIX upon titration", "setting": "[2]; 40 % DMSO, 20 mM HEPES, pH 7.4", "value": 45, "unit": "%"},
      {"measurement": "binding concentration at half-maximum", "setting": "[2]; spectrophotometric titration experiment", "value": 25, "unit": "µM"},
      {"measurement": "IC50", "setting": "[3]", "value": "377 ± 92", "unit": "nM"},
      {"measurement": "IC50", "setting": "P. falciparum (3D7) [4]; [7]", "value": "499 ± 51", "unit": "nM"},
      {"measurement": "IC50", "setting": "P. falciparum (3D7) [4]; [8]", "value": 500, "unit": "nM"},
      {"measurement": "IC50", "setting": "Vero", "value": 34600, "unit": "nM"}
    ]},
    {"compound": "C=C(C)[C@@H]1CC[C@](C)(O)[C@H](Br)CC[C@@]2(C)[C@H](Cc3cc(ccc3O)C(=O)O1)C(=C)CC[C@@H]2Br", "note": "[Compound 4, bromophycolide E]", "values": [
      {"measurement": "IC50", "setting": "P. falciparum (3D7) [4]; [8]", "value": 820, "unit": "nM"}
    ]},
    {"compound": "CCN(CC)Cc1cc(Nc2ccnc3cc(Cl)ccc23)ccc1O", "note": "[AMQ, amodiaquine, reference compound]", "values": [
      {"measurement": "Heme crystallization IC50", "setting": "heme crystallization", "value": "1.2 ± 0.19", "unit": "mol equiv"},
      {"measurement": "Heme crystallization IC50", "setting": "heme crystallization; listed as amodiaquine", "value": 1.2, "unit": "mol equiv"},
      {"measurement": "IC50", "setting": "[5]", "value": 8.5, "unit": "nM"},
      {"measurement": "IC50", "setting": "P. falciparum (3D7) [6]", "value": 7.8, "unit": "nM"}
    ]},
    {"compound": "bromophycolide D [Compound 3]", "values": [
      {"measurement": "IC50", "setting": "P. falciparum (3D7) [4]; [8]", "value": 350, "unit": "nM"}
    ]},
    {"compound": "C=C(C)[C@@H]1CCC(C)(O)[C@H](Br)CC[C@@]2(C)C(=C(C)CC[C@@H]2Br)Cc2cc(ccc2O)C(=O)O1", "note": "(stereo partly shown) [Compound 5, bromophycolide M]", "values": [
      {"measurement": "IC50", "setting": "P. falciparum (3D7) [4]; [8]", "value": 550, "unit": "nM"}
    ]},
    {"compound": "CC1=C2Cc3cc(ccc3O)C(=O)O[C@H](C(C)(C)O)CC[C@](C)(O)[C@H](Br)CC[C@]2(C)[C@@H](Br)CC1", "note": "[Compound 2, bromophycolide C]", "values": [
      {"measurement": "IC50", "setting": "P. falciparum (3D7) [4]; [8]", "value": 56000, "unit": "nM"}
    ]}
  ]
}
